Test results from ChEMBL document CHEMBL1144684, “Evaluation of a series of naphthamides as potent, orally active vascular endothelial growth factor receptor-2 tyrosine kinase inhibitors” (J Med Chem, 2008).
Calls of active or inactive are those of the source. The calls are words filed in the database; no cut-off is given here.

Tests used:
[1] = target: Hepatocyte growth factor receptor (Homo sapiens, UniProt P08581); experiment: Inhibition of c-Met
[2] = system: Mus musculus; experiment: Inhibition of VEGF-induced vascular permeability in HEK293 cells over expressing mouse recombinant VEGF implanted in CD1 nu/nu mouse assessed as Matrigel plug at 30 mg/kg, po after 6 hrs; type: functional, organism-based; parameters: dose 30 mg/kg
Outline: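 HEK293 cells transfected with murine VEGF (or empty vector) were suspended in Matrigel and injected sc into the ventral surface of CD-1 nu/nu mice. At 24 h post-implant, a single oral gavage dose was given as an OraPlus suspension (or vehicle). After 6 h, Evans blue dye was quantified in 1 cm2 of skin over the plug. Plasma was sampled at 6 h; n = 5/group.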

[3] = system: Liver microsomes; experiment: Metabolic stability assessed as covalent binding in presence of NADPH in rat liver microsomes at 10 uM after 1 hr; type: ADME, Microsome
Outline: (§1)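 14C-labelled compound at 10 µM with human or rat liver microsomes (1 mg/mL) in 0.1 M potassium phosphate pH 7.4, with or without 1 mM NADPH and 1 mM glutathione, 60 min; quenched with ice-cold acetonitrile. Pellet washed with 80% methanol and ethanol/ether, solubilized, protein by BCA, radioactivity by scintillation counting.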

[4] = Clearance in cynomolgus monkey at 0.5 mg/kg, iv; type: ADME, organism-based, Macaca fascicularis; parameters: dose 0.5 mg/kg, route intravenous; conditions: in vivo
Outline: (§2)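 Compound given iv and po as single doses; vehicles: mouse iv PEG 400, po OraPlus; dog iv DMSO, po 1% Tween-80/2% HPMC/97% water; cynomolgus iv propylene glycol, po suspension.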

[5] = Clearance in mouse at 2 mg/kg, iv; type: ADME, organism-based; parameters: dose 2 mg/kg, route intravenous; conditions: in vivo; outline: as §2
[6] = Clearance in dog at 0.5 mg/kg, iv; type: ADME, organism-based, Canis lupus familiaris; parameters: dose 0.5 mg/kg, route intravenous; conditions: in vivo; outline: as §2
[7] = Half life in mouse at 10 mg/kg, po; type: ADME, organism-based; parameters: dose 10 mg/kg, route oral; conditions: in vivo; outline: as §2
[8] = Mean residence time in dog at 0.5 mg/kg, iv; type: ADME, organism-based, Canis lupus familiaris; parameters: dose 0.5 mg/kg, route intravenous; conditions: in vivo
Outline: (§3)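 Intravenous dosing of male/unspecified animals per species; vehicles: mouse 2 mg/kg in Peg 400, dog 0.5 mg/kg in DMSO, cynomolgus monkey 0.5 mg/kg in propylene glycol. Parameters from plasma concentration–time data by noncompartmental analysis.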

[9] = system: Liver microsomes; experiment: Metabolic stability assessed as covalent binding in presence of NADPH and GSH in rat liver microsomes at 10 uM after 1 hr; type: ADME, Microsome; outline: as §1
[10] = Aqueous solubility in 0.01 N Hcl; type: physicochemical
[11] = Cmax in dog at 0.5 mg/kg, po; type: ADME, organism-based, Canis lupus familiaris; parameters: dose 0.5 mg/kg, route oral; conditions: in vivo; outline: as §2
[12] = Cmax in VEGF-soaked disk implanted in Sprague-Dawley rat; type: ADME, organism-based; conditions: in vivo
[13] = Volume of distribution at steady state in Sprague-Dawley rat at 0.5 mg/kg, iv; type: ADME, organism-based; parameters: dose 0.5 mg/kg, route intravenous; conditions: in vivo, read-out: Vdss
Outline: (§4)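 Male Sprague–Dawley rats dosed iv at 0.5 mg/kg as DMSO solution or po at 2 mg/kg as suspension in 100% OraPlus. Serial jugular blood, plasma LC-MS/MS quantitation, noncompartmental analysis.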

[14] = system: HT-29; experiment: Antitumor activity in human HT29 cell xenografted CD1 nu/nu mouse assessed as inhibition of tumor growth at 30 mg/kg, po qd for 14 days; type: functional; conditions: HT-29, 336 h, read-out: TGI
Outline: (§5)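 Female CD-1 nu/nu mice, 4–8 weeks, implanted sc in hind flank with 1 × 10^7 HT29 (DMEM high glucose, 5% FBS) or Calu-6 (RPMI 1640, 10% FBS) cells; treatment began at 13–14 days (~300 mm3). Methanesulfonate salt given po qd in OraPlus for 14 days; caliper volumes twice weekly; n = 10/group; RMANOVA with Scheffé test.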

[15] = system: Liver microsomes; experiment: Metabolic stability assessed as covalent binding in presence of NADPH in human liver microsomes at 10 uM after 1 hr; type: ADME, Microsome; outline: as §1
[16] = Tmax in cynomolgus monkey at 2 mg/kg, po; type: ADME, organism-based, Macaca fascicularis; parameters: dose 2 mg/kg, route oral; conditions: in vivo
Outline: (§6)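 Oral suspension dosing; vehicles: mouse 10 mg/kg in OraPlus, dog 0.5 mg/kg in 1% Tween-80/2% HPMC/97% water, cynomolgus monkey 2 mg/kg.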

[17] = system: Rattus norvegicus; experiment: Inhibition of VEGF-induced angiogenesis in VEGF-soaked disk implanted in Sprague-Dawley rat cornea assessed as number of blood vessels intersecting the midpoint between disk and limbus after 7 days; type: functional; conditions: 168 h
[18] = system: Mus musculus; experiment: Cmax in mouse at 10 mg/kg, po; type: ADME, organism-based; parameters: dose 10 mg/kg, route oral; conditions: in vivo; outline: as §2
[19] = target: Mast/stem cell growth factor receptor Kit (Homo sapiens) (UniProt P10721); experiment: Inhibition of c-Kit
Chain of Mast/stem cell growth factor receptor Kit (Homo sapiens) (P10721 whole entry): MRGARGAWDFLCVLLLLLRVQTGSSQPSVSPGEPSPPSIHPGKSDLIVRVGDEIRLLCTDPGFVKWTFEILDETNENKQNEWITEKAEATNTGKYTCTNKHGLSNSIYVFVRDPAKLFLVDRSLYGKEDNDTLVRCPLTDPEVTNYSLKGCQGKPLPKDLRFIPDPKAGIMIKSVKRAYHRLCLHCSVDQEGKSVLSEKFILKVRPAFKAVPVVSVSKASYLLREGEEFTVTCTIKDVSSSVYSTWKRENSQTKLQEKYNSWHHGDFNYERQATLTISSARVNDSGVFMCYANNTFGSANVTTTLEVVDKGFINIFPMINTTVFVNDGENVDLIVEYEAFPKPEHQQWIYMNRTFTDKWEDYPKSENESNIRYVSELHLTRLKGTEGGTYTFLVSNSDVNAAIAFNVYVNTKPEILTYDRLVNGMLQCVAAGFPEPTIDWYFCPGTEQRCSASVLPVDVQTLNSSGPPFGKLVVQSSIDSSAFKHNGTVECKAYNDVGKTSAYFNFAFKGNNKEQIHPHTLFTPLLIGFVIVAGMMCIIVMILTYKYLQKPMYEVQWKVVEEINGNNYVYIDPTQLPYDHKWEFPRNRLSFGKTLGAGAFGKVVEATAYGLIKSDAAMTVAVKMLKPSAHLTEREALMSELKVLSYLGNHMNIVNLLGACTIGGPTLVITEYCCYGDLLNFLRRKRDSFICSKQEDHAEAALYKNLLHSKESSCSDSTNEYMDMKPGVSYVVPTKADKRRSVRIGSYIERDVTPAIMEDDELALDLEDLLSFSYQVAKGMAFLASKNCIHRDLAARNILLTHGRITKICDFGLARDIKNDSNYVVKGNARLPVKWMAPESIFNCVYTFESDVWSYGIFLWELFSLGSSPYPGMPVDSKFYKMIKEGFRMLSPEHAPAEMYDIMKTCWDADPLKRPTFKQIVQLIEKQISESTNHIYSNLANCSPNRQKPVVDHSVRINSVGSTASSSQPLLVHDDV

[20] = Tmax in mouse at 10 mg/kg, po; type: ADME, organism-based; parameters: dose 10 mg/kg, route oral; conditions: in vivo; outline: as §6
[21] = target: Tyrosine-protein kinase ABL1 (Homo sapiens, UniProt P00519)
Chain of Tyrosine-protein kinase ABL1 (P00519 whole entry): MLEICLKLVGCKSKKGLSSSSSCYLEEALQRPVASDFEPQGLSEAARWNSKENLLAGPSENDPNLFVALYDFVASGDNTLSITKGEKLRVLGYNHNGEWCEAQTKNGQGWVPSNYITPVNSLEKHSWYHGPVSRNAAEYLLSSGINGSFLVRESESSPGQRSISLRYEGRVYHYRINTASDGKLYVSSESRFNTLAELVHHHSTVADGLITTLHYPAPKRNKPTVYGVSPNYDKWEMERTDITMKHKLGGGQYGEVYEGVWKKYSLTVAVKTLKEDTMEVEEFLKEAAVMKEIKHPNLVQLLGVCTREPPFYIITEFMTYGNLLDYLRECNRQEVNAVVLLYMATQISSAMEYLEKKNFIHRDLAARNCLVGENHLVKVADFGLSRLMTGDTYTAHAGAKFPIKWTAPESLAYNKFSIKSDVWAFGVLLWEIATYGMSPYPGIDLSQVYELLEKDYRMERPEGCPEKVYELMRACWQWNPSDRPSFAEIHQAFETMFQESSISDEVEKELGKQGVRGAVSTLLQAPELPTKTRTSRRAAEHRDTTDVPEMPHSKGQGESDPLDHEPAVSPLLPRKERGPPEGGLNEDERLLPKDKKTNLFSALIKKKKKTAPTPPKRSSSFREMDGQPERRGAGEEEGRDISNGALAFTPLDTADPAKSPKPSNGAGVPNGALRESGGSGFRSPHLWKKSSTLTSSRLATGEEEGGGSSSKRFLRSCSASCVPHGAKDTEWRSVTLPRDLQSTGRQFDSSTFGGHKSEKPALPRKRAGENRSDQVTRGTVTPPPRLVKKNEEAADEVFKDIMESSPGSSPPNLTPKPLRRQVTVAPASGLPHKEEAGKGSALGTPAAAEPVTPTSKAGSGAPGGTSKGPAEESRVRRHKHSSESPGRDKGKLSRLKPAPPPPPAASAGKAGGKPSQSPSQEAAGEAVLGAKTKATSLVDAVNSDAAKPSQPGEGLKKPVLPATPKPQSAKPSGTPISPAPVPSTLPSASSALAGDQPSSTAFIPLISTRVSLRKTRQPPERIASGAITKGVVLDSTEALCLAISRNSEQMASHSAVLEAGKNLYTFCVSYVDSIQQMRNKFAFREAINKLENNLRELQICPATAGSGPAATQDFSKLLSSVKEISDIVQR

[22] = system: HUVEC; experiment: Selectivity of IC50 for VEGF-induced proliferation over IC50 for bFGF-induced proliferation of HUVEC; type: functional, Homo sapiens
Outline: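 HUVECs were seeded at 3000 cells/well in DMEM/10% FBS with pen/strep and cultured for 22 h. They were preincubated 2 h with serially diluted compound, then stimulated with 50 ng/mL VEGF or 20 ng/mL bFGF for 72 h at 37 °C, 5% CO2. Cells were washed, frozen at -70 °C and stained with CyQuant. IC50s came from a four-parameter logistic fit, averaged over ≥2 experiments; the VEGF IC50 was compared against the bFGF IC50.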

[23] = Tmax in Sprague-Dawley rat at 2 mg/kg, po; type: ADME, organism-based; parameters: dose 2 mg/kg, route oral; conditions: in vivo; outline: as §4
[24] = Protein binding in mouse plasma; type: ADME, cell-free; conditions: read-out: PPB (converted)
Outline: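 Compound spiked into plasma at 5 µg/mL (12.9 µM) from a DMSO stock, incubated 37 °C 15 min, then ultracentrifuged 3 h at 37 °C. Supernatant below lipid layer measured by LC-MS (n = 6) against QC in plasma filtrate; % bound = 1 − (centrifuged concentration / mean QC) × 100.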

[25] = system: HT-29; experiment: Antitumor activity in human HT29 cell xenografted CD1 nu/nu mouse assessed as inhibition of tumor growth at 10 mg/kg, po qd for 14 days; type: functional; conditions: HT-29, 336 h, read-out: TGI; outline: as §5
[26] = Oral bioavailability in mouse at 10 mg/kg; type: ADME, organism-based; conditions: in vivo; outline: as §6
[27] = Oral bioavailability in cynomolgus monkey at 2 mg/kg; type: ADME, organism-based, Macaca fascicularis; conditions: in vivo; outline: as §6
[28] = system: Calu-6 (Homo sapiens); experiment: Antitumor activity in human Calu6 cell xenografted CD1 nu/nu mouse assessed as inhibition of tumor growth at 6 mg/kg, po qd for 14 days; conditions: Calu-6, po, 336 h, read-out: TGI
[29] = Volume of distribution at steady state in mouse at 2 mg/kg, iv; type: ADME, organism-based; parameters: dose 2 mg/kg, route intravenous; conditions: in vivo, read-out: Vdss; outline: as §3
[30] = system: HUVEC; experiment: Inhibition of bFGF-induced proliferation of HUVEC; type: functional, cell-based; conditions: Homo sapiens
Outline: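 HUVEC seeded at 3000/well in DMEM with 10% FBS, 22 h; 2 h preincubation with serial compound dilutions, then 50 ng/mL VEGF or 20 ng/mL bFGF for 72 h at 37 °C. Freeze–thaw, CyQuant DNA dye read-out; IC50 by four-parameter logistic fit, averaged over ≥2 experiments.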

[31] = AUC (0 to 24 hrs) in dog at 0.5 mg/kg, po; type: ADME, organism-based, Canis lupus familiaris; parameters: time < 24 hr, dose 0.5 mg/kg, route oral; conditions: plasma; outline: as §2
[32] = AUC (0 to 24 hrs) in human HT29 cell xenografted CD1 nu/nu mouse at 10 mg/kg, po qd; type: ADME, organism-based, HT-29; parameters: time < 24 hr, dose 10 mg/kg, route oral; conditions: in vivo

Chain of Hepatocyte growth factor receptor (P08581 whole entry): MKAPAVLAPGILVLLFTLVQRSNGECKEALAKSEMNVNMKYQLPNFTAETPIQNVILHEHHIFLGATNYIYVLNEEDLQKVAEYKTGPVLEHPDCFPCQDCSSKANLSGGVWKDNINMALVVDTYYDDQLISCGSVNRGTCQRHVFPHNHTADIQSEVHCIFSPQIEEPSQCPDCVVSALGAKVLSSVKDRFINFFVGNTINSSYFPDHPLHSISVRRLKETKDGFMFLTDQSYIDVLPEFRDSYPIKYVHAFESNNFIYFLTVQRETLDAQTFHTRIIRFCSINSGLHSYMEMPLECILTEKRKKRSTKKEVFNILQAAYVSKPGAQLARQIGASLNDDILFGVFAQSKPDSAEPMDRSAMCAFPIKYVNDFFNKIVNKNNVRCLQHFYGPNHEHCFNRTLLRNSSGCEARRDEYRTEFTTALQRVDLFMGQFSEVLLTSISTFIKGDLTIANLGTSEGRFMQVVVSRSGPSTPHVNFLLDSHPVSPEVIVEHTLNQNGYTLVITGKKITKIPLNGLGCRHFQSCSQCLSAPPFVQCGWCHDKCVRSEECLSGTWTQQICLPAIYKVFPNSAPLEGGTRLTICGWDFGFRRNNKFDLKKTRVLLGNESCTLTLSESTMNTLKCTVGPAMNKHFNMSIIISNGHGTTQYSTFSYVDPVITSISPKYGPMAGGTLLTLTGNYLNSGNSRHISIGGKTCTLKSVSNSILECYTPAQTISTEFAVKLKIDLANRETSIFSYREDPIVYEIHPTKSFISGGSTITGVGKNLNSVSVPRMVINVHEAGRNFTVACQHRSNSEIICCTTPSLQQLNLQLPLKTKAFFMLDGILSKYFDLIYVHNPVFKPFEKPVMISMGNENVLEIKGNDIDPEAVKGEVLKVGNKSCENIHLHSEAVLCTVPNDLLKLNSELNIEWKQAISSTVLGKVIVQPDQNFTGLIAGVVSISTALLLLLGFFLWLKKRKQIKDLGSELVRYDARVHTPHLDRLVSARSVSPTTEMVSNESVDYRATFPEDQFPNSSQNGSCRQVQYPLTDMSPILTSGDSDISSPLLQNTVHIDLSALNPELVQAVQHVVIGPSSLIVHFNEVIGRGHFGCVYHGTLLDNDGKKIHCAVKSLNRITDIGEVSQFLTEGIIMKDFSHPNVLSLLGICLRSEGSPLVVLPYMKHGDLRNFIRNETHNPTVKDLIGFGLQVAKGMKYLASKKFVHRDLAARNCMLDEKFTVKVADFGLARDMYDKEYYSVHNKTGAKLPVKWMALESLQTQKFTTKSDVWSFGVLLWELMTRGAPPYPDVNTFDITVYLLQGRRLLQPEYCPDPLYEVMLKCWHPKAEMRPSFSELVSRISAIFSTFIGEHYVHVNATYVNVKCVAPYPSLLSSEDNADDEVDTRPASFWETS

Q: Which results are given for `COc1cc2nccc(Oc3ccc4c(C(N)=O)cccc4c3)c2cc1OC`?
A: IC50 [1]: 6900 nM; Cp [2]: 2.3 µM; Stability [3]: 39 pmol/mg/h; clearance [4]: 13 mL/min/kg; clearance [5]: 42.4 mL/min/kg; clearance [6]: 1.72 mL/min/kg; half-life [7]: 5.6 h; MRT [8]: 18 h; Stability [9]: 3.2 pmol/mg/h; solubility [10]: > 200 µg/mL; Cmax [11]: 464 ng/mL; Cmax [12]: 50 nM; Vd [13]: 1.06 L/kg; inhibition in vivo at 30 mg/kg [14]: 94%; Stability [15]: 36 pmol/mg/h; Tmax [16]: 0.83 h; ED50 [17]: 0.04 mg/kg; Cmax [18]: 890 ng/mL; Activity [19]: Active; Tmax [20]: 0.25 h; IC50 [21]: 110 nM; Selectivity ratio [22]: >100; Tmax [23]: 1.6 h; fraction unbound [24]: 0.027; inhibition in vivo at 10 mg/kg [25]: 85%; bioavailability [26]: 39%; bioavailability [27]: 51%; inhibition in vivo at 6 mg/kg [28]: 52%; Vd [29]: 5.74 L/kg; IC50 [30]: 230 nM; AUC(0-t) at 24 h [31]: 3650 ng·h/mL; AUC at 24 h [32]: 3.9 µM·h
